According to ChEMBL document CHEMBL4342411, “Novel multitarget 5-arylidenehydantoins with arylpiperazinealkyl fragment: Pharmacological evaluation and investigation of cytotoxicity and metabolic stability” (Bioorg Med Chem, 2019):

Key:
[1] = target: 3',5'-cyclic-AMP phosphodiesterase 4B (Homo sapiens) (UniProt Q07343); conditions: Sf9, 10^-5.5 M
[2] = target: 5-hydroxytryptamine receptor 6 (Homo sapiens) (UniProt P50406); assay: Displacement of [3H]-LSD from human recombinant 5-HT6 receptor expressed in CHO cells at 10^-6 M incubated for 60 mins by microbeta2 scintillation counter relative to control; format: cell-based
Outline: (§1)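 Radioligand displacement from recombinant human receptor membranes, tested at two final concentrations (10^-6 and 10^-7 M), with scintillation counting. Results were expressed as percent inhibition of specific binding.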

[3] = target: 3',5'-cyclic-AMP phosphodiesterase 4B (Homo sapiens) (UniProt Q07343); assay: Inhibition of human recombinant full length N-terminal GST-tagged PDE4B1 expressed in baculovirus infected Sf9 cells at 10^-5 M using cAMP as substrate incubated for 20 mins followed by substrate addition by luciferase assay relative to control
[4] = target: T1, 5-hydroxytryptamine receptor 1A (Homo sapiens, UniProt P08908); assay: Displacement of [3H]-8-OH-DPAT from human recombinant 5-HT1A receptor expressed in HEK293 cells incubated for 60 mins by microbeta2 scintillation counter; format: cell-based
T1 sequence (P08908 whole entry): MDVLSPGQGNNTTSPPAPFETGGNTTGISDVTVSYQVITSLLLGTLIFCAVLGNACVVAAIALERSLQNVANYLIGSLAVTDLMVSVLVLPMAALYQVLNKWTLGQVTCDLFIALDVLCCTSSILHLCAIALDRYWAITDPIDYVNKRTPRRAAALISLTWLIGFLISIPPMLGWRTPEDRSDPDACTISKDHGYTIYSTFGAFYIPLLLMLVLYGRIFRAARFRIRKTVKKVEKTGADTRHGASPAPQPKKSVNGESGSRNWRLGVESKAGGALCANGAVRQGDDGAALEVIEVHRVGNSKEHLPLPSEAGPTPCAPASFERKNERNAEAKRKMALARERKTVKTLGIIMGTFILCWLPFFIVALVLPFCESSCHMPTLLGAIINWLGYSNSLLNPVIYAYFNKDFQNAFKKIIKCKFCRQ

[5] = target: 5-hydroxytryptamine receptor 7 (Homo sapiens, UniProt P34969); assay: biochemical; format: cell-based, CHO;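 note: radioligand displacement of [3H]-LSD binding to recombinant human 5-HT7 receptor in CHO cells, 60 min incubation, read by scintillation counting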
[6] = target: 5-hydroxytryptamine receptor 6 (Homo sapiens) (UniProt P50406); assay: Displacement of [3H]-LSD from human recombinant 5-HT6 receptor expressed in CHO cells at 10^-7 M incubated for 60 mins by microbeta2 scintillation counter relative to control; format: cell-based
Outline: as §1

[7] = target: 5-hydroxytryptamine receptor 2A (Homo sapiens) (UniProt P28223); conditions: HEK293, at 1 µM
[8] = target: 5-hydroxytryptamine receptor 2A (Homo sapiens) (UniProt P28223); conditions: HEK293, at 0.1 µM
in vitro = conditions: CD1, mouse, microsomes

5-hydroxytryptamine receptor 6 (Homo sapiens), sequence (P50406 whole entry): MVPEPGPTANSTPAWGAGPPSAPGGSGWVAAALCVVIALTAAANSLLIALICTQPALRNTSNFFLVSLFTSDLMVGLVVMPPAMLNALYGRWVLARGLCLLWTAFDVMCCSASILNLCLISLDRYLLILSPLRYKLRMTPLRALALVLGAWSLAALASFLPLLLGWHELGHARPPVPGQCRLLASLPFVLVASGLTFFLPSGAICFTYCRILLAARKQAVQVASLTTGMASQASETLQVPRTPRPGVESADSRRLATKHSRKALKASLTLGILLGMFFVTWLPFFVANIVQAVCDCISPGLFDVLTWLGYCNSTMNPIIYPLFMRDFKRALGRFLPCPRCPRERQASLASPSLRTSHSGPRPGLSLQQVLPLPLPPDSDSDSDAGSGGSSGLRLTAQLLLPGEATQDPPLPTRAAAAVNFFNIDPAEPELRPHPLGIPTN
5-hydroxytryptamine receptor 7, sequence (P34969 whole entry): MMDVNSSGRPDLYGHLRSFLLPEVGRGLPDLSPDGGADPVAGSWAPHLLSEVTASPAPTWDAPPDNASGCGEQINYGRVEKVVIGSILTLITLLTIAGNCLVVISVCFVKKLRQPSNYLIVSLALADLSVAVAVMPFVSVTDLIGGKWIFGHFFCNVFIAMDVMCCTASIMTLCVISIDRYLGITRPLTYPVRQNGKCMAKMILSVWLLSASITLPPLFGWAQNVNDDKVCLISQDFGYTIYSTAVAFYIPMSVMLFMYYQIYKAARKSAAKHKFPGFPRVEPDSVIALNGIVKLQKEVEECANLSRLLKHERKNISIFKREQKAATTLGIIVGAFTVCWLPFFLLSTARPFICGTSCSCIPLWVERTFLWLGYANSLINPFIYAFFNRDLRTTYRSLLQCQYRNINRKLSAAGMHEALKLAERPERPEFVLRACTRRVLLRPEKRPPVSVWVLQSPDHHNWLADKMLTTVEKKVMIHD
5-hydroxytryptamine receptor 2A (Homo sapiens), sequence (P28223 whole entry): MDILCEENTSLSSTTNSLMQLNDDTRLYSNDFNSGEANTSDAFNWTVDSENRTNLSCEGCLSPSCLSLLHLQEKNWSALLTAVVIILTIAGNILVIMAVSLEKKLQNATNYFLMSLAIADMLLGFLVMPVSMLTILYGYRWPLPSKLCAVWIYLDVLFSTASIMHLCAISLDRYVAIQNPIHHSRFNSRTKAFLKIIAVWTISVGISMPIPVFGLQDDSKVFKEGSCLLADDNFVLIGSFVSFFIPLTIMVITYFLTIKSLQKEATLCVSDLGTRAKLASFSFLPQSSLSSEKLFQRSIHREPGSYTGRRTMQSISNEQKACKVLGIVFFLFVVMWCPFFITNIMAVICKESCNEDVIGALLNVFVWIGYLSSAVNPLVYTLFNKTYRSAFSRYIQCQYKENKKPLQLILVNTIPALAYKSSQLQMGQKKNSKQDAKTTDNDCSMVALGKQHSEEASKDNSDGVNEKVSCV
3',5'-cyclic-AMP phosphodiesterase 4B (Homo sapiens), sequence (Q07343 whole entry): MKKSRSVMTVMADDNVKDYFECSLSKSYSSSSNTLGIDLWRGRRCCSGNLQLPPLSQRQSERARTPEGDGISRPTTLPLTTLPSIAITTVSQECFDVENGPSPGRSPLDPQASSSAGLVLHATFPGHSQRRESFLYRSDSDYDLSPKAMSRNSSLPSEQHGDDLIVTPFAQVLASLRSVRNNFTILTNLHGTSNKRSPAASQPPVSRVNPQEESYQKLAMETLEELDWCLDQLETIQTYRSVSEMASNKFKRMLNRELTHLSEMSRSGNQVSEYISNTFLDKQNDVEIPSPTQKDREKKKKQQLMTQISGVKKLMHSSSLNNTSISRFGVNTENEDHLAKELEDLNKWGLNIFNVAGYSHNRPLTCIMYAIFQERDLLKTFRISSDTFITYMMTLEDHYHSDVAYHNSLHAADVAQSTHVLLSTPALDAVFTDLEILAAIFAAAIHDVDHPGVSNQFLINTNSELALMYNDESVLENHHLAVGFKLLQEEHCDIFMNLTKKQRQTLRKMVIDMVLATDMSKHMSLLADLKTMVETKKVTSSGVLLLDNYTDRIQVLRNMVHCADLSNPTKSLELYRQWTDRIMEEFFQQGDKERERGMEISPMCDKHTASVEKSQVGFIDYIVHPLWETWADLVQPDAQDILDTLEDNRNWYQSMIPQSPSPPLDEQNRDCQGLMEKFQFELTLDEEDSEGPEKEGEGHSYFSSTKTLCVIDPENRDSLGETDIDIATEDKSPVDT

Row | SMILES | inhibition [1] [%] | inhibition [2] [%] | inhibition [3] [%] | Ki [4] [nM] | Ki [5] [nM] | inhibition [6] [%] | inhibition [7] [%] | inhibition [8] [%] | half-life (in vitro) [h]
1 | COc1ccc(C2CNC(=O)C2)cc1OC1CCCC1 (stereo unspecified) | 84 | – | – | – | – | – | – | – | –
2 | COc1ccc(/C=C2\NC(=O)N(CCCCN3CCN(c4ncccn4)CC3)C2=O)cc1OC | – | 0 | 14 | 45 | 933 | 0 | 41 | 0 | –
3 | CC(C)NCC(O)COc1cccc2ccccc12 (stereo unspecified) [PROPRANOLOL] | – | – | – | – | – | – | – | – | 1.41
4 | COc1ccc(/C=C2\NC(=O)N(CCCN3CCN(c4cccc(Cl)c4Cl)CC3)C2=O)cc1OC | – | 72 | 5 | 53 | 22 | 0 | 97 | 61 | –
5 | COc1ccc(/C=C2\NC(=O)N(CCCN3CCN(c4cccc(Cl)c4Cl)CC3)C2=O)cc1OC1CCCC1 | – | 70 | 3 | > 1000 | 380 | 0 | 96 | 27 | –
6 | CSc1ccc2c(c1)C(N1CCN(C)CC1)Cc1ccccc1S2 (stereo unspecified) | – | 99 | – | – | – | 99 | – | – | –
7 | COc1ccc(/C=C2\NC(=O)N(CCCCN3CCN(c4ncccn4)CC3)C2=O)cc1OC1CCCC1 | – | 8 | 10 | 64 | 298 | 0 | 78 | 19 | –
8 | COc1ccc(/C=C2\NC(=O)N(CCCCN3CCN(c4ccccc4OC)CC3)C2=O)cc1OC | – | 9 | 8 | 7 | 16 | 0 | 87 | 31 | –
9 | COc1ccc(/C=C2\NC(=O)N(CCCN3CCN(c4ccccc4OC)CC3)C2=O)cc1OC | – | 0 | 9 | 13 | 42 | 0 | 83 | 25 | –
